According to ChEMBL document CHEMBL1154008, “Synthesis and in vitro activity of new tetrahydronaphtho[1,2-b]azepine derivatives against Trypanosoma cruzi and Leishmania chagasi parasites” (Bioorg Med Chem Lett, 2009):

Assays:
[1] = Selectivity index, ratio of CC50 for human THP1 cells to IC50 for Leishmania chagasi MHOM/BR/74/PP75 promastigotes; assay type: functional, THP-1
Outline: (§1)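 SI calculated as Vero CC50 divided by T. cruzi IC50, or THP-1 CC50 divided by L. chagasi IC50. Both values come from 72 h exposures: parasites at 27 °C, mammalian cells at 37 °C with MTT read-out.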

[2] = Cytotoxicity against african green monkey Vero cells after 72 hrs by MTT assay; assay type: cell-based; settings: chlorocebus sabaeus
Outline: (§2)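 Vero or transformed THP-1 cells exposed to a 3-fold compound dilution series, in triplicate, for 72 h at 37 °C. Toxicity read by MTT reduction. CC50/CC90 taken as the concentrations killing 50% or 90% of cells. Values are representative of one experiment out of three.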

Leishmania chagasi = experiment: Antiparasitic activity against Leishmania chagasi MHOM/BR/74/PP75 promastigotes infected in human THP1 cells after 72 hrs; settings: MHOM/BR/74/PP75, THP-1, 72 h
[3] = Selectivity index, ratio of CC50 for african green monkey Vero cells to IC50 for Trypanosoma cruzi 320I04 intracellular amastigotes; assay type: functional
Trypanosoma cruzi [4] = experiment: Antiparasitic activity against Trypanosoma cruzi 320I04 intracellular amastigotes infected in african green monkey Vero cells after 72 hrs; assay type: functional, organism-based; settings: 320I04, Vero
Trypanosoma cruzi [5] = experiment: Antiparasitic activity against Trypanosoma cruzi 320I04 epimastigotes […] after 72 hrs; assay type: functional, organism-based
Outline: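 Free parasite forms (T. cruzi 320I04 epimastigotes; L. chagasi MHOM/BR/74/PP75 promastigotes) exposed to compounds for 72 h at 27 °C. IC50/IC90 taken as the concentrations giving 50% or 90% growth inhibition. Values are representative of one experiment out of three.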

[6] = Selectivity index, ratio of CC50 for african green monkey Vero cells to IC50 for Trypanosoma cruzi 320I04 epimastigotes; assay type: functional; outline: as §1
[7] = Cytotoxicity against human THP1 cells after 72 hrs by MTT assay; assay type: cell-based; settings: THP-1 cells; outline: as §2

IC50 (Leishmania chagasi) [µM] | IC90 (Leishmania chagasi) [µM] | IC50 (Trypanosoma cruzi [4]) [µM] | IC90 (Trypanosoma cruzi [4]) [µM] | IC50 (Trypanosoma cruzi [5]) [µM] | IC90 (Trypanosoma cruzi [5]) [µM] | SMILES | Ratio CC50/IC50 [1] | CC50 at 72 h [2] [µM] | CC90 at 72 h [2] [µM] | Ratio CC50/IC50 [3] | Ratio CC50/IC50 [6] | CC50 at 72 h [7] [µM] | CC90 at 72 h [7] [µM]
11 | 28.2 | > 30 | > 30 | 1 | 19.4 | O[C@@H]1Cc2ccc3ccccc3c2N[C@H](c2ccc(Cl)cc2Cl)C1 | 7.2 | 45.4 | > 200 | <1.5 | 45.4 | 79.4 | 92.7
10.4 | 31.3 | 18.4 | 76.3 | 17.5 | 82.3 | Brc1cccc([C@@H]2C[C@@H]3Cc4ccc5ccccc5c4N2O3)c1 | >24 | > 250 | > 250 | >13.6 | >14.3 | > 250 | > 250
